# In ChEMBL document CHEMBL1275280, “Synthesis, structural elucidation and DNA-dependant protein kinase and antiplatelet studies of 2-amino-[5, 6, 7, 8-mono and 7, 8-di-substituted]-1,3-benzoxazines” (Eur J Med Chem, 2010):
# Activity calls are given as the source filed them. The calls are words filed in the database; no cut-off is given here.
# Test system: not listed separately
# Test: Inhibition of DNA-dependent protein kinase at 1.6 uM
# Method in brief: (§1)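 Compound in DMSO was added in place of water, at final concentrations of 1.6–4.0. The reaction was stopped with termination buffer and captured on a biotin membrane. After washing, scintillation counts gave percent inhibition relative to the full-reaction positive control (n = 3).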
row,inhibition,SMILES
1,Active,Cc1c(OCc2ccccn2)ccc2c(=O)nc(N3CCOCC3)oc12

# Test system: not listed separately
# Test: Inhibition of DNA-dependent protein kinase at 4 uM
# Method in brief: as §1
row,inhibition,SMILES
1,inactive,CN1CCN(CCOc2ccc3oc(N4CCOCC4)nc(=O)c3c2)CC1
2,Active,Cc1c(OCCN2CCN(C)CC2)ccc2c(=O)nc(N3CCOCC3)oc12
3,Active,Cc1c(OCc2cccnc2)ccc2c(=O)nc(N3CCOCC3)oc12
4,Active,CN1CCN(CCOc2ccc3c(=O)nc(N4CCOCC4)oc3c2)CC1
5,inactive,CN1CCN(CCOc2cccc3oc(N4CCOCC4)nc(=O)c23)CC1
6,Active,CN1CCN(CCOc2cccc3c(=O)nc(N4CCOCC4)oc23)CC1

# Test system: not listed separately
# Test: Inhibition of DNA-dependent protein kinase at 2 uM
# Method in brief: as §1
row,inhibition,SMILES
1,Active,O=c1nc(N2CCOCC2)oc2c(-c3ccccc3)cccc12
2,Active,Cc1c(OCc2ccncc2)ccc2c(=O)nc(N3CCOCC3)oc12

# Test system: Platelet
# Test: Inhibition of collagen-induced platelet aggregation in human venous blood by optical method based aggregometry
# Assay type: functional, tissue-based
row,SMILES,IC50 [µM]
1,CN1CCN(CCOc2ccc3oc(N4CCOCC4)nc(=O)c3c2)CC1,≥ 86
2,Cc1c(OCCCl)ccc2c(=O)nc(N3CCOCC3)oc12,36
3,Cc1c(OCCBr)ccc2c(=O)nc(N3CCSCC3)oc12,75
4,O=c1nc(N2CCOCC2)oc2cccc(OCCCl)c12,≥ 100
5,O=c1nc(N2CCOCC2)oc2cccc(OCc3cccnc3)c12,≥ 100
6,O=c1nc(N2CCOCC2)oc2c(OCCCl)cccc12,60
7,Cc1c(OCc2ccccn2)ccc2c(=O)nc(N3CCOCC3)oc12,34
8,Cc1c(OCCN2CCN(C)CC2)ccc2c(=O)nc(N3CCSCC3)oc12,47
9,Cc1c(OCc2cccnc2)ccc2c(=O)nc(N3CCOCC3)oc12,2
10,CC(C)c1cccc2c(=O)nc(N3CCOCC3)oc12,70
11,Cc1c(O)ccc2c(=O)nc(C3CCNCC3)oc12,≥ 90
12,Cc1c(OCCN2CCN(C)CC2)ccc2c(=O)nc(N3CCCCC3)oc12,36
13,O=c1nc(N2CCOCC2)oc2c(OCc3cccnc3)cccc12,22
14,O=c1nc(N2CCOCC2)oc2c(OCc3ccncc3)cccc12,70
15,Cc1c(OCCBr)ccc2c(=O)nc(N3CCCCC3)oc12,61
16,CN1CCN(CCOc2cccc3oc(N4CCOCC4)nc(=O)c23)CC1,≥ 100
17,O=c1nc(N2CCOCC2)oc2cccc(OCc3ccccc3)c12,≥ 100
18,O=c1nc(N2CCOCC2)oc2c(OCc3ccccc3)cccc12,53
19,Cc1c(OCc2ccncc2)ccc2c(=O)nc(N3CCOCC3)oc12,4
20,Cc1c(O)ccc2c(=O)nc(N3CCSCC3)oc12,≥ 100
21,CN1CCN(CCOc2cccc3c(=O)nc(N4CCOCC4)oc23)CC1,80

# The remaining lines, values ahead:
row,IC50 [µM],SMILES
1,45,O=c1nc(N2CCOCC2)oc2cc(OCc3ccncc3)ccc12
2,80,O=c1nc(N2CCOCC2)oc2cc(F)ccc12
3,83,O=c1nc(N2CCOCC2)oc2ccc(OCCBr)cc12
4,≥ 100,O=c1nc(N2CCOCC2)oc2ccc(OCc3ccccc3)cc12
5,75,O=c1nc(N2CCOCC2)oc2cc(OCc3ccccn3)ccc12
6,70,O=c1nc(N2CCOCC2)oc2cc(OCc3cccnc3)ccc12
7,≥ 90,O=c1nc(N2CCOCC2)oc2ccc(OCc3cccnc3)cc12
8,87,O=c1nc(N2CCOCC2)oc2ccc(OCCCl)cc12
9,70,O=c1nc(N2CCOCC2)oc2c(OCCBr)cccc12
10,85,CCOc1ccc2c(=O)nc(N3CCOCC3)oc2c1
